Measured values published in ChEMBL document CHEMBL1275344, “Synthesis and antimalarial assessment of a new series of orally active amino-functionalized spiro 1,2,4-trioxanes” (J Med Chem, 2010).
Active and inactive are the calls of the source. No cut-off for these calls is given here.

Experiments:
[1] = Lipophilicity, log P of the compound; assay type: physicochemical; details: octanol/water
[2] = system: Plasmodium yoelii nigeriensis; test: Antimalarial activity against multidrug-resistant Plasmodium yoelii nigeriensis infected in Swiss mice (Mus musculus) assessed as suppression of parasitaemia at 96 mg/kg, perorally for 4 days relative to control; assay type: functional; details: route oral
Method in brief: (§1)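 Swiss mice of either sex (20 ± 2 g) infected intraperitoneally with 1 × 10⁶ MDR P. yoelii nigeriensis parasites on day 0. Five mice per dose group, given oral doses in groundnut oil, twice daily on days 0–3. Parasitaemia read from day-4 thin blood smears. Suppression = [(C − T)/C] × 100, with C and T the control and treated parasitaemia. 100% means no parasites seen in 50 oil-immersion fields.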

[3] = system: Plasmodium yoelii nigeriensis; test: Antimalarial activity against multidrug-resistant Plasmodium yoelii nigeriensis infected in Swiss mice (Mus musculus) assessed as curated mice (Mus musculus) at 96 mg/kg, peroral for 4 days; assay type: functional, organism-based; design: dose 96 mg/kg
Method in brief: (§2)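 Swiss mice of either sex (20 ± 2 g) inoculated intraperitoneally with 1 × 10⁶ MDR P. yoelii nigeriensis parasites on day 0. Five mice per dose group, dosed orally in groundnut oil (0.1 mL), in two divided doses daily from day 0 to 3. Thin blood smears read on day 4, then twice weekly to day 28. Mice without patent infection by day 28 counted as cured. β-Arteether was the positive control.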

[4] = system: Plasmodium yoelii nigeriensis; test: Antimalarial activity against multidrug-resistant Plasmodium yoelii nigeriensis infected in Swiss mice (Mus musculus) assessed as suppression of parasitaemia at 48 mg/kg, peroral for 4 days relative to control; assay type: functional; details: route oral; method in brief: as §1
[5] = system: Plasmodium yoelii nigeriensis; test: Antimalarial activity against multidrug-resistant Plasmodium yoelii nigeriensis infected in Swiss mice (Mus musculus) assessed as suppression of parasitaemia at 24 mg/kg, peroral for 4 days relative to control; assay type: functional; details: route oral; method in brief: as §1
[6] = system: Plasmodium yoelii nigeriensis; test: Antimalarial activity against multidrug-resistant Plasmodium yoelii nigeriensis infected in Swiss mice (Mus musculus) assessed as suppression of parasitaemia at 12 mg/kg, peroral for 4 days relative to control; assay type: functional; details: route oral; method in brief: as §1
[7] = system: Plasmodium yoelii nigeriensis; test: Antimalarial activity against multidrug-resistant Plasmodium yoelii nigeriensis infected in Swiss mice (Mus musculus) assessed as curated mice (Mus musculus) at 48 mg/kg, peroral for 4 days; assay type: functional, organism-based; design: dose 48 mg/kg; method in brief: as §2
[8] = system: Plasmodium yoelii nigeriensis; test: Antimalarial activity against multidrug-resistant Plasmodium yoelii nigeriensis infected in Swiss mice (Mus musculus) assessed as curated mice (Mus musculus) at 24 mg/kg, peroral for 4 days; assay type: functional, organism-based; design: dose 24 mg/kg; method in brief: as §2
[9] = system: Plasmodium yoelii nigeriensis; test: Antimalarial activity against multidrug-resistant Plasmodium yoelii nigeriensis infected in Swiss mice (Mus musculus) assessed as curated mice (Mus musculus) at 12 mg/kg, peroral for 4 days; assay type: functional, organism-based; design: dose 12 mg/kg; method in brief: as §2

Compound	logP [1]	Activity [2] [%]	Activity [3]	Activity [4] [%]	Activity [5] [%]	Activity ([6]; 12 mg/kg) [%]	Activity [7]	Activity [8]	Activity [9]	Activity [6] [%]
C=C(c1ccc2ccccc2c1)C1CCC2(CC1)COC(Nc1ccc(C)cc1)OO2 (stereo not given)	6.08	100	Active	100	–	–	–	–	–	–
C=C(c1ccc2ccccc2c1)C1CCC2(CC1)COC(Nc1cc(Cl)cc(Cl)c1)OO2 (stereo not given)	6.71	100	Active	100	–	–	–	–	–	–
C=C(c1ccc2c(c1)Cc1ccccc1-2)C1CCC2(CC1)COC(Nc1ccc(C(F)(F)F)cc1)OO2 (stereo not given)	7.25	100	Active	100	–	–	–	–	–	–
C=C(c1cccc2ccccc12)C1CCC2(CC1)COC(Nc1ccccc1-c1ccccc1)OO2 (stereo not given)	7.26	100	Active	100	–	–	–	–	–	–
C=C(c1cccc2ccccc12)C1CCC2(CC1)COC(Nc1ccc(F)cc1)OO2 (stereo not given)	5.75	100	Active	100	–	–	–	–	–	–
C=C(c1ccc2ccccc2c1)C1CCC2(CC1)COC(Nc1ccc(C(F)(F)F)cc1)OO2 (single isomer, unassigned; less polar) [listing 1 of 2 here]	6.51	100	–	100	100	6.25	–	–	–	–
C=C(c1ccc2ccccc2c1)C1CCC2(CC1)COC(Nc1ccc(OC)cc1)OO2 (stereo not given)	5.46	100	Active	100	–	–	–	–	–	–
C=C(c1ccc2c(c1)Cc1ccccc1-2)C1CCC2(CC1)COC(Nc1ccccc1)OO2 (stereo not given)	6.33	100	Active	100	–	–	–	–	–	–
C=C(c1ccc2ccccc2c1)C1CCC2(CC1)COC(Nc1ccccc1-c1ccccc1)OO2 (stereo not given)	7.26	100	Active	100	–	–	–	–	–	–
C=C(c1ccc2c(c1)Cc1ccccc1-2)C1CCC2(CC1)COC(Nc1ccc(F)cc1)OO2 (stereo not given)	6.48	100	Active	100	–	–	–	–	–	–
C=C(c1ccc2ccc3ccccc3c2c1)C1CCC2(CC1)COC(Nc1ccc(C(F)(F)F)cc1)OO2 (stereo not given)	7.51	100	Active	82.22	–	–	inactive	–	–	–
C=C(c1ccc2ccc3ccccc3c2c1)C1CCC2(CC1)COC(Nc1ccccc1)OO2 (stereo not given)	6.59	100	Active	100	100	–	–	–	–	–
C=C(c1ccc2ccc3ccccc3c2c1)C1CCC2(CC1)COC(Nc1ccc(C)cc1)OO2 (stereo not given)	7.07	100	Active	100	100	–	Active	–	–	–
C=C(c1ccc2ccc3ccccc3c2c1)C1CCC2(CC1)COC(Nc1ccc(OC)cc1)OO2 (stereo not given)	6.46	100	Active	100	–	–	–	–	–	–
C=C(c1ccc2ccccc2c1)C1CCC2(CC1)COC(Nc1cccc(C(F)(F)F)c1)OO2 (stereo not given)	6.51	100	Active	100	–	–	–	–	–	–
C=C(c1ccc2c(c1)Cc1ccccc1-2)C1CCC2(CC1)COC(Nc1cccc(C(F)(F)F)c1)OO2 (stereo not given)	7.25	100	Active	100	–	–	inactive	–	–	–
C=C(c1ccc2ccccc2c1)C1CCC2(CC1)COC(Nc1ccc(C(F)(F)F)cc1)OO2 (single isomer, unassigned; more polar) [listing 1 of 2 here]	–	–	Active	–	–	–	Active	Active	–	–
C=C(c1ccc2c(c1)Cc1ccccc1-2)C1CCC2(CC1)COC(Nc1ccc(Cl)cc1)OO2 (stereo not given)	6.88	100	Active	–	–	–	–	–	–	–
C=C(c1ccc2ccccc2c1)C1CCC2(CC1)COC(Nc1ccccc1)OO2 (stereo not given)	5.59	100	Active	100	–	–	–	–	–	–
C=C(c1cccc2ccccc12)C1CCC2(CC1)COC(Nc1cccc(C(F)(F)F)c1)OO2 (stereo not given)	6.51	100	Active	100	–	–	–	–	–	–

Compound	logP [1]	Activity [2] [%]	Activity [3]	Activity [4] [%]	Activity [5] [%]	Activity ([6]; 12 mg/kg) [%]	Activity [7]	Activity [8]	Activity [9]	Activity [6] [%]
C=C(c1ccc2ccc3ccccc3c2c1)C1CCC2(CC1)COC(Nc1ccc(F)cc1)OO2 (stereo not given)	6.74	100	Active	100	–	–	–	–	–	–
C=C(c1ccc2c(c1)Cc1ccccc1-2)C1CCC2(CC1)COC(Nc1cc(Cl)cc(Cl)c1)OO2 (stereo not given)	7.44	100	inactive	–	–	–	–	–	–	–
C=C(c1ccc2ccccc2c1)C1CCC2(CC1)COC(Nc1ccc(Cl)cc1)OO2 (stereo not given)	6.15	100	Active	100	100	–	Active	inactive	inactive	60
C=C(c1ccc2ccc3ccccc3c2c1)C1CCC2(CC1)COC(Nc1ccccc1-c1ccccc1)OO2 (stereo not given)	8.26	100	Active	74.36	–	–	inactive	–	–	–
C=C(c1cccc2ccccc12)C1CCC2(CC1)COC(Nc1ccc(C)cc1)OO2 (stereo not given)	6.08	100	–	100	–	–	–	–	–	–
C=C(c1ccc2c(c1)Cc1ccccc1-2)C1CCC2(CC1)COC(Nc1ccc(C)cc1)OO2 (stereo not given)	6.81	100	Active	100	–	–	–	–	–	–
C=C(c1ccc2ccccc2c1)C1CCC2(CC1)COC(Nc1ccc(C(F)(F)F)cc1)OO2 (single isomer, unassigned; more polar) [listing 2 of 2 here]	–	–	–	–	–	100	–	–	–	–
C=C(c1ccc2ccc3ccccc3c2c1)C1CCC2(CC1)COC(Nc1cc(Cl)cc(Cl)c1)OO2 (stereo not given)	7.7	100	Active	62.5	–	–	–	–	–	–
C=C(c1ccc2ccc3ccccc3c2c1)C1CCC2(CC1)COC(Nc1cccc(C(F)(F)F)c1)OO2 (stereo not given)	7.51	100	Active	100	–	–	inactive	–	–	–
C=C(c1ccc2ccccc2c1)C1CCC2(CC1)COC(Nc1ccc(F)cc1)OO2 (stereo not given)	5.75	100	Active	100	100	–	–	–	–	–
CCO[C@H]1O[C@@H]2O[C@@]3(C)CC[C@H]4[C@H](C)CC[C@@H]([C@H]1C)[C@@]24OO3 [ARTEMOTIL]	–	–	–	100	100	–	Active	–	–	–
C=C(c1ccc2ccc3ccccc3c2c1)C1CCC2(CC1)COC(Nc1ccc(Cl)cc1)OO2 (stereo not given)	7.14	100	Active	76.9	–	–	–	–	–	–
C=C(c1cccc2ccccc12)C1CCC2(CC1)COC(Nc1ccc(OC)cc1)OO2 (stereo not given)	5.46	100	Active	100	–	–	–	–	–	–
C=C(c1ccc2c(c1)Cc1ccccc1-2)C1CCC2(CC1)COC(Nc1ccccc1-c1ccccc1)OO2 (stereo not given)	8	100	inactive	–	–	–	–	–	–	–
C=C(c1ccc2ccccc2c1)C1CCC2(CC1)COC(Nc1ccc(C(F)(F)F)cc1)OO2 (single isomer, unassigned; less polar) [listing 2 of 2 here]	–	–	Active	–	–	–	Active	Active	inactive	–
C=C(c1cccc2ccccc12)C1CCC2(CC1)COC(Nc1cc(Cl)cc(Cl)c1)OO2 (stereo not given)	6.71	100	Active	100	–	–	–	–	–	–
C=C(c1cccc2ccccc12)C1CCC2(CC1)COC(Nc1ccc(Cl)cc1)OO2 (stereo not given)	6.15	100	–	100	–	–	–	–	–	–
C=C(c1cccc2ccccc12)C1CCC2(CC1)COC(Nc1ccc(C(F)(F)F)cc1)OO2 (stereo not given)	6.51	100	Active	100	–	–	–	–	–	–
C=C(c1cccc2ccccc12)C1CCC2(CC1)COC(Nc1ccccc1)OO2 (stereo not given)	5.59	100	Active	100	–	–	–	–	–	–
C=C(c1ccc2c(c1)Cc1ccccc1-2)C1CCC2(CC1)COC(Nc1ccc(OC)cc1)OO2 (stereo not given)	6.2	100	Active	100	–	–	inactive	–	–	–
